From PubChem BioAssay
Only some compounds are listed: those with a hit (about 3.3% of all), similar ones and a draw of the others.
ROMK primary = modulates human ROMK potassium channel activity; Tet-inducible ROMK, thallium flux fluorescence; actives lie on both sides; B-score at 10 µM; 2% of 130,000 active;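 active means signal ratio slope over the read window, or its plate-corrected B-score, at least 3 SD from the plate mean, either direction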;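 further: B-score of the F/F0 ratio slope over 7 to 12 s after thallium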
ABCB1 inh = blocks JC-1 efflux by human ABCB1 transporter; P08183; CCRF-Adr cells, flow cytometry; inhibition, % at 6.6 µM; AID 1326; 0.067% of 190,000 active; in the data active means inhibition above about 40%;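 further: higher value means more JC-1 retained so stronger ABCB1 efflux block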
PMI act hi M6P = increases human PMI activity with near-saturating mannose 6-phosphate. coupled PMI enzyme assay, resazurin fluorescence, 20 min; stronger effect = higher value; 1 = untreated enzyme, 0 = substrate-free blank. activation factor at 20 µM. 0.34% of 190,000 active;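 active means activation factor of 2 or more at 20 µM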
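Technique: Diaphorase-driven resazurin-to-resorufin fluorescence, excitation 544, emission 590 nm | Assay system: Human PMI in coupled enzyme assay | Times: Enzyme reaction with compound 20 min at room temperature | Medium: HEPES-buffered pH 7.4 with magnesium and detergent | Reagent: Mannose-6-phosphate 1.0 mM (near-saturating) plus 0.22 mM NADP+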
ABCG2 inh = blocks JC-1 efflux by human ABCG2 transporter. 0.1% of 190,000 active. inhibition, % at 6.6 µM. AID 1325. IgMXP3 cells, flow cytometry. Q9UNQ0;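 active means inhibition above 80%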
Target sequence (Q9UNQ0 whole entry, looked up): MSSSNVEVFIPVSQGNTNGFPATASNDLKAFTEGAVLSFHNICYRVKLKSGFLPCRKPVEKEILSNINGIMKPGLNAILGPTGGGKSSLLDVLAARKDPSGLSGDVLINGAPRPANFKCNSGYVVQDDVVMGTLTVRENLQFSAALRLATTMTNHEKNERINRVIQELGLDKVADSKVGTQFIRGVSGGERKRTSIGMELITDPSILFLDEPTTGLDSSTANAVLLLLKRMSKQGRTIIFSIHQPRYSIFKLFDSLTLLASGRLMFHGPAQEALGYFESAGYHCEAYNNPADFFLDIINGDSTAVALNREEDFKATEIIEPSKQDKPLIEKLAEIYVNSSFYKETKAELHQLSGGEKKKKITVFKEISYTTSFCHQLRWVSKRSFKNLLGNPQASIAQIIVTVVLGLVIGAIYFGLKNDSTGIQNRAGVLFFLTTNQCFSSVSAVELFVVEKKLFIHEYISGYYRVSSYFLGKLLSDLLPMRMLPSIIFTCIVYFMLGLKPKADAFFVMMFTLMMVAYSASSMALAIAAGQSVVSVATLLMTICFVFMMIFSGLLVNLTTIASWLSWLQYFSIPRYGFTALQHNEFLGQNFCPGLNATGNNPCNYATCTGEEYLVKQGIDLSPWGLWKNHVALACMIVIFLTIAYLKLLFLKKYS
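Incubation: cells with compound and JC-1, 10 min at 25 °C, rotating, no wash / Test system: IgMXP3 (ABCG2) plus far-red-tagged CCRF-Adr (ABCB1) cells / Compound dosing: one concentration, 6.6 µM final / Also added: JC-1 fluorescent substrate / Evaluation: efflux inhibition in percent versus controls / Detection: flow cytometry, 530 nm JC-1 signal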
Cl transport mod = modulators of human KCC2 chloride dependent transport | Q9H2X9 | KCC2 cells, thallium flux FluoZin-2 fluorescence | B-score of Tl+ flux slope (higher = more flux/activation; lower = inhibition) at 10 µM | 2.2% of 190,000 active | AID 1456;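 active means thallium flux slope and its plate-corrected score both differing from the plate sample mean at a set confidence after two filtering rounds, in either direction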;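 further: slope of fluorescence scaled to starting intensity during 10 to 20 s after thallium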
PMI act = increases human mannose-6-phosphate isomerase activity | activation factor at 20 µM | purified human PMI, coupled resazurin fluorescence, 20 min; stronger effect = higher value; 1 = vehicle control, 0 substrate-free wells | P34949 | 0.005% of 190,000 active;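 active means activation factor of 2 or more at 20 µM, relative to plate controls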
ROMK retest = confirmation of human ROMK potassium channel modulators; shares compounds with ROMK primary; ROMK thallium flux, fluorescence ratio; stronger effect = lower value; normalized thallium flux (F/F0 slope) at 10 µM; 54% of 3,000 active;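 active means Flux at 10 µM at least 3 SD below or above vehicle control mean in one or both replicates; inconclusive means no clear call, values can overlap the other calls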
Each line names hits and unclear results; the compound was inactive in the other large screens (follow-up assays come after a bar, where shown).

Cc1cccc(CSC2=CS(=O)(=O)c3ccccc3N2)c1	none (no result: ROMK primary)
Cc1ccc(S(=O)(=O)Nc2ccccc2C(=O)NCc2cccnc2)cc1	ROMK primary 2.8 | ROMK retest inactive
Cn1nnnc1SCc1ccc(C(=O)Nc2nccs2)cc1	none (no result: ROMK primary, Cl transport mod)
Cc1ccc(CNCC(=O)Nc2cccc(S(=O)(=O)NC3=NCCCCC3)c2)cc1	ROMK primary -2.6 | ROMK retest 0.064
CC(=N/O)/C(C)=N\NC(=O)c1ccccn1	ROMK primary -3.9 | ROMK retest inactive
O=c1[nH]c(NC2CCCCC2)c([N+](=O)[O-])c(=O)[nH]1	none
CC1=NN(c2ccccc2)C(=O)/C1=C\C=C1/N(C)c2ccccc2C1(C)C	none (no result: ROMK primary) | ROMK retest inactive
CCN1CCS/C1=C/C=C/C1=[N+](CC)CCS1	none
C/C(Cl)=C\Cn1c(N2CCCC2)nc2c1c(=O)[nH]c(=O)n2C	none (no result: ROMK primary, Cl transport mod) | ROMK retest inactive
CCOc1cccc(-c2nnc3n2N=C(c2cc(OC)ccc2OC)CS3)c1	ROMK primary 3.8 | ROMK retest inactive
CCN(CC)S(=O)(=O)c1ccc(OC)c(NC(=O)CSc2cc(C)ccc2C)c1	ROMK primary -3.2 | ROMK retest 0.057
O=C(CCSc1ccccc1)N1CCCC1	none
O=C1c2cccc3c([N+](=O)[O-])ccc(c23)C(=O)N1c1ccc(Cl)cn1	ROMK primary -3.7 (no result: Cl transport mod) | ROMK retest 0.048
CCCC(c1nnnn1C1CCCCC1)N1CCN(C2CCCC2)CC1 (configuration not stated)	none (no result: ROMK primary)
CC(C)Cn1c(N)c(C(=O)COC(=O)c2cccnc2Cl)c(=O)n(C)c1=O	none
O=C1CC(c2ccco2)CC2=C1C1c3ccccc3C(=O)N1c1ccccc1N2 (configuration not stated)	ROMK primary 6.9 (no result: Cl transport mod) | ROMK retest 0.098
Cc1cccc(Oc2cc([N+](=O)[O-])cc3c2C(=O)Nc2ccccc2O3)c1	none
CC1CC(N(C(=O)C2CC2)c2ccccc2)c2ccccc2N1C(=O)C1CC1 (configuration not stated)	ROMK primary -3.4 | ROMK retest 0.058
COCCNCC(=O)C12CC3CC(CC(C3)C1)C2	none (no result: ROMK primary)
Cc1ccc2nc(NCCO)nc(-c3ccccc3)c2c1	none (no result: ROMK primary) | ROMK retest inactive
Cc1ccc(C)c(C(=O)OCC(=O)Nc2cccc(S(=O)(=O)NC3=NCCCCC3)c2)c1	none
CN(CC1CCOCC1)C(=O)CC1C(=O)NCCN1Cc1ccc(-c2ccccc2)cc1 (configuration not stated)	ROMK primary -4.1 | ROMK retest inactive
O=C(Nc1ccccc1N1CCN(C(=O)c2ccc(Cl)cc2)CC1)c1cccnc1	none (no result: ROMK primary)
Cn1c(N)c(C(=O)COC(=O)CC(NC(=O)c2ccccc2Cl)c2ccccc2)c(=O)n(C)c1=O (configuration not stated)	none
O=C(CN1C(=O)NC2(CCSC2)C1=O)NCc1ccccc1 (configuration not stated)	none
O=C(Nc1ccc2oc(-c3cccnc3)nc2c1)c1cccnc1	ROMK primary -5.1 | ROMK retest inactive
Nc1nc(N2CCN(c3ccc(F)cc3)CC2)n[nH]1	none
CS(=O)(=O)N1CCCC(C(=O)NCCCN2CCOCC2)C1 (configuration not stated)	none (no result: Cl transport mod)
CCn1cc(C(=O)N2CCN(c3cccc(Cl)c3)CC2)c2cc(OC)c(OC)cc2c1=O	ROMK primary 1.3 | ROMK retest inactive
Cc1ccc(S(=O)(=O)Nc2ccccc2C(=O)Nc2nc(-c3ccc(F)cc3)cs2)cc1	none (no result: ROMK primary) | ROMK retest 0.057
CCn1c(=O)c([N+](=O)[O-])c(Cl)c2ccccc21	ROMK primary -4.9 | ROMK retest 0.046
CCn1c(SC(C)C)nnc1-c1cc(-c2ccccc2)sc1N	ROMK primary -2.8 | ROMK retest inactive
Cc1c(C(=O)NN)sc(-c2ccccc2)c1C#N	none
CCOc1ccccc1CNc1nc2nc3c(c(=O)n2[nH]1)CCC3	none (no result: ROMK primary, Cl transport mod) | ROMK retest inactive
COc1cccc(NC(=O)N2CCN(c3nc(-c4cccc(OC)c4)cs3)CC2)c1	none (no result: ROMK primary, ABCB1 inh, PMI act hi M6P, ABCG2 inh, PMI act) | ROMK retest 0.068
COc1ccc(CCNC(=O)CN2CCC(C(N)=O)CC2)cc1	none (no result: ROMK primary, Cl transport mod) | ROMK retest inactive
O=C(N/N=C/C=C/c1ccccc1)c1n[nH]c2c1CCC2	ROMK primary 4 | ROMK retest inactive
CCSc1nnc2nc(C)cc(C)n12	ROMK primary 1.9 | ROMK retest inactive
O=c1c2ccccc2nc2n1C(CSCc1ccc(Cl)cc1)CS2 (configuration not stated)	none (no result: ROMK primary) | ROMK retest 0.066
CCCCCCN1C=CC=C/C1=C/C=C(C#N)C#N	ROMK primary -6.9 | ROMK retest 0.046
CCNc1nc(OC)nc(Oc2ccc(C(=O)OC)cc2)n1	none (no result: ROMK primary)
CCS(=O)(=O)c1ccc2oc(SCC(=O)N3CCCCC3)nc2c1	none
CC1CN(c2nc3ccccc3nc2C(C#N)C(=O)NC2CCCCC2)CC(C)O1 (configuration not stated)	none (no result: ROMK primary, ABCB1 inh, ABCG2 inh, Cl transport mod)
CC(C)c1ccc(/C=N/NC(=O)c2cccc(S(=O)(=O)N3CCOCC3)c2)cc1	ROMK primary 0.8 | ROMK retest inactive
O=C(Nc1ccc2snnc2c1)N1CCOCC1	none (no result: ROMK primary) | ROMK retest inconclusive
COc1cccc(C(=O)CSc2nnc(-c3cc(OC)cc(OC)c3)o2)c1	ROMK primary 1.1 (no result: Cl transport mod) | ROMK retest inconclusive
O=C(NC(=O)N1CCN(c2ccc([N+](=O)[O-])cn2)CC1)c1c(Cl)cccc1Cl	none (no result: ABCB1 inh, PMI act hi M6P, ABCG2 inh, PMI act)
Cn1c(=O)c2cc3ccccc3nc2n(C)c1=O	ROMK primary -5.1 (no result: ABCB1 inh, PMI act hi M6P, ABCG2 inh, PMI act) | ROMK retest inconclusive
CCCCOc1ccc(CSCCN=C(N)N)cc1	ROMK primary -3.4 | ROMK retest 0.054
Cc1onc(-c2ccccc2Cl)c1C(=O)NC(=S)NCCc1ccccc1	none
O=[N+]([O-])c1ccc2c(c1)nc1n2CCN(C2CCCCC2)C1	ROMK primary -5.9 | ROMK retest 0.053
COc1ccc2c(Cl)c(C(=O)N/N=C3\CCCC(=O)C3)sc2c1	ROMK primary -3.1 | ROMK retest inactive
COc1ccccc1Nc1nnc(SCc2cc(=O)n3ccsc3n2)s1	none
CCCCn1nnc(NC(=O)c2ccc(-c3ccccc3[N+](=O)[O-])o2)n1	none
